Test results as given in ChEMBL document CHEMBL1126644, “Structure-activity relationships in the trans-hexahydroindolo[4,3-ab]phenanthridine ("benzergoline") series. 2. Resolution, absolute configuration, and dopaminergic activity of the selective D1 agonist CY 208-243 and its implication for an "extended rotamer-based dopamine receptor model"” (1993).

Key:
Rattus norvegicus [1] = species on record: Rattus norvegicus; experiment: Tested in vitro for percent maximal inhibition in rat striatal slices (% of control) expressed as change of S2/S1 versus control at 1 uM
Bos taurus = species on record: Bos taurus; experiment: In vitro percent maximal stimulation relative to dopamine (125 uM) in bovine retina; assay type: functional
Procedure, shortened: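 Bovine retina adenylate cyclase stimulation, expressed as a percentage of the maximal effect produced by 125 μM dopamine.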

[2] = In vitro potency against adenylate cyclase in bovine retina; assay type: tissue-based
Procedure, shortened: (§1)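 Dopamine-sensitive adenylate cyclase assay on bovine retina tissue. Values are means of two to six independent experiments, each run in triplicate.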

Rattus norvegicus [3] = species on record: Rattus norvegicus; experiment: In vitro potency in rat striatal slices by electrically evoked acetylcholine release; assay type: functional
Rattus norvegicus [4] = species on record: Rattus norvegicus; experiment: Tested in vitro for percent maximal inhibition in rat striatal slices (% of control) expressed as change of S2/S1 versus control at 1 uM; remark: listed apart in the source
[5] = Compound was evaluated for in vitro potency against adenylate cyclase in bovine retina; assay type: tissue-based
Procedure, shortened: as §1

SMILES	inhibition at 1 µM (Rattus norvegicus [1]) [%]	Relative to DA (Bos taurus) [%]	pD2 [2]	pD2 (Rattus norvegicus [3])	inhibition at 1 µM (Rattus norvegicus [4]) [%]	pD2 [5]
Oc1ccc([C@@H]2CNCc3ccccc32)cc1O	0	86	6			
CN1CCC[C@@H]2c3cccc4[nH]cc(c34)C[C@H]21	30	24	5.2	7.5		
CN1CCC[C@@H]2Cc3c(O)cccc3C[C@H]21	62	14	6.15	7.3		
CN1Cc2ccccc2[C@@H]2c3cccc4[nH]cc(c34)C[C@H]21 (racemic) [listing 1 of 2 here]		57			0	
CN1Cc2ccccc2[C@@H]2c3cccc4[nH]cc(c34)C[C@H]21 (racemic) [listing 2 of 2 here]			6.1			
CN1Cc2ccccc2[C@@H]2c3cccc4[nH]cc(c34)C[C@H]21 (stereo in doubt) [listing 1 of 2 here]		68				
CN1Cc2ccccc2[C@@H]2c3cccc4[nH]cc(c34)C[C@H]21 (stereo in doubt) [listing 2 of 2 here]						6.9
CN1Cc2ccccc2[C@@H]2c3cccc4[nH]cc(c34)C[C@H]21 (stereo in doubt; (+)-1)		0				
CN1CCc2cccc3c2[C@H]1Cc1ccc(O)c(O)c1-3 [APOMORPHINE]	85	38	6.2	7.5		
Oc1cc2c(cc1O)C(c1ccccc1)CNCC2 (centres undefined) [SKF-38393]	0	58	6.6			
